Measured values taken from ChEMBL document CHEMBL1806372, “Cytotoxic ring A-modified steroid analogues derived from Grundmann's ketone” (Eur J Med Chem, 2011).

Columns and labels:
Type in all cases: functional
T47D = test: Cytotoxicity against human T47D cells after 48 hrs by sulforhodamine B assay; settings: read-out: LC50 (the source's name)
OVCAR-8 = test: Cytotoxicity against human OVCAR8 cells after 48 hrs by sulforhodamine B assay; settings: OVCAR-8, 48 h, read-out: LC50 (the source's name)
How it was run: (§1)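 NCI 60 human tumour cell line panel run to the NCI protocol. GI50, TGI and LC50 come from log concentration vs % growth inhibition curves for each cell line. Lines insensitive at the top concentration are reported with ">".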

SR [1] = test: Growth inhibition of human SR cells after 48 hrs by sulforhodamine B assay
How it was run: (§2)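 NCI 60-cell panel five-dose assay. GI50, TGI and LC50 are derived from log concentration versus % growth inhibition curves. Cell lines insensitive at the top concentration are given a ">" prefix.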

NCI/ADR-RES = test: Growth inhibition of human NCI/ADR-RES cells after 48 hrs by sulforhodamine B assay
How it was run: (§3)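 GI50, TGI and LC50 were derived from log concentration versus % growth inhibition curves for each cell line. GI50 is the concentration giving a 50% decrease in net cell growth. Insensitive lines are reported as greater than the highest concentration.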

SW-620 [2] = test: Growth inhibition of human SW620 cells after 48 hrs by sulforhodamine B assay; settings: SW-620, 48 h; how it was run: as §2
SF-539 = test: Growth inhibition of human SF539 cells after 48 hrs by sulforhodamine B assay; settings: SF-539, 48 h; how it was run: as §3
LOX IMVI [3] = test: Growth inhibition of human LOXIMVI cells after 48 hrs by sulforhodamine B assay
How it was run: (§4)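 From log concentration versus % growth curves, GI50 (50% decrease in net growth), TGI (total growth inhibition) and LC50 (net 50% loss of initial cells) are derived for each line.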

LOX IMVI [4] = test: Cytotoxicity against human LOXIMVI cells after 48 hrs by sulforhodamine B assay; settings: read-out: LC50 (the source's name); how it was run: as §1
MDA-MB-435 = test: Growth inhibition of human MDA-MB-435 cells after 48 hrs by sulforhodamine B assay; settings: MDA-MB-435, 48 h; how it was run: as §3
OVCAR-4 = test: Cytotoxicity against human OVCAR4 cells after 48 hrs by sulforhodamine B assay; settings: OVCAR-4, 48 h, read-out: LC50 (the source's name); how it was run: as §1
SF-295 = test: Cytotoxicity against human SF295 cells after 48 hrs by sulforhodamine B assay; settings: SF-295, 48 h, read-out: LC50 (the source's name); how it was run: as §1
MDA-MB-231 = test: Cytotoxicity against human MDA-MB-231 cells after 48 hrs by sulforhodamine B assay; settings: MDA-MB-231, 48 h, read-out: LC50 (the source's name); how it was run: as §1
UO-31 = test: Cytotoxicity against human UO31 cells after 48 hrs by sulforhodamine B assay; settings: UO-31, 48 h, read-out: LC50 (the source's name)
HCC 2998 [5] = test: Cytotoxicity against human HCC2998 cells after 48 hrs by sulforhodamine B assay; settings: HCC 2998, 48 h, read-out: LC50 (the source's name); how it was run: as §1
NCI-H522 = test: Growth inhibition of human NCI-H522 cells after 48 hrs by sulforhodamine B assay; settings: NCI-H522, 48 h; how it was run: as §3
SK-MEL-2 = test: Growth inhibition of human SK-MEL-2 cells after 48 hrs by sulforhodamine B assay; settings: SK-MEL-2, 48 h; how it was run: as §3
RPMI-8226 = test: Growth inhibition of human RPMI8226 cells after 48 hrs by sulforhodamine B assay; settings: RPMI-8226, 48 h; how it was run: as §3
Malme-3M [6] = test: Cytotoxicity against human MALME-3M cells after 48 hrs by sulforhodamine B assay; settings: read-out: LC50 (the source's name); how it was run: as §1
UACC-62 = test: Cytotoxicity against human UACC62 cells after 48 hrs by sulforhodamine B assay; settings: UACC-62, 48 h, read-out: LC50 (the source's name)
A549 = test: Growth inhibition of human A549 cells after 48 hrs by sulforhodamine B assay; settings: A549, 48 h; how it was run: as §4
HL-60(TB) = test: Cytotoxicity against human HL-60(TB) cells after 48 hrs by sulforhodamine B assay; settings: HL-60, 48 h, read-out: LC50 (the source's name); how it was run: as §1
KM12 = test: Cytotoxicity against human KM12 cells after 48 hrs by sulforhodamine B assay; settings: KM12, 48 h, read-out: LC50 (the source's name); how it was run: as §1
BT-549 [7] = test: Growth inhibition of human BT549 cells after 48 hrs by sulforhodamine B assay; settings: BT-549, 48 h; how it was run: as §4
UACC-257 = test: Cytotoxicity against human UACC257 cells after 48 hrs by sulforhodamine B assay; settings: UACC-257, 48 h, read-out: LC50 (the source's name)
U-251 = test: Growth inhibition of human U251 cells after 48 hrs by sulforhodamine B assay; settings: U-251, 48 h; how it was run: as §2
SK-OV-3 = test: Cytotoxicity against human SKOV3 cells after 48 hrs by sulforhodamine B assay; settings: SK-OV-3, 48 h, read-out: LC50 (the source's name); how it was run: as §1
EKVX = test: Growth inhibition of human EKVX cells after 48 hrs by sulforhodamine B assay; how it was run: as §4
HCC 2998 [8] = test: Growth inhibition of human HCC2998 cells after 48 hrs by sulforhodamine B assay; settings: HCC 2998, 48 h; how it was run: as §4
Malme-3M [9] = test: Growth inhibition of human MALME-3M cells after 48 hrs by sulforhodamine B assay; how it was run: as §3
BT-549 [10] = test: Cytotoxicity against human BT549 cells after 48 hrs by sulforhodamine B assay; settings: BT-549, 48 h, read-out: LC50 (the source's name); how it was run: as §1
[11] = Cytotoxicity against human Hs 578T cells after 48 hrs by sulforhodamine B assay; settings: read-out: LC50 (the source's name); how it was run: as §1
PC-3 = test: Cytotoxicity against human PC3 cells after 48 hrs by sulforhodamine B assay; settings: PC-3, 48 h, read-out: LC50 (the source's name); how it was run: as §1
SW-620 [12] = test: Cytotoxicity against human SW620 cells after 48 hrs by sulforhodamine B assay; settings: SW-620, 48 h, read-out: LC50 (the source's name)
RXF 393 = test: Growth inhibition of human RXF393 cells after 48 hrs by sulforhodamine B assay; settings: RXF 393, 48 h; how it was run: as §3
K562 = test: Growth inhibition of human K562 cells after 48 hrs by sulforhodamine B assay; settings: K562, 48 h; how it was run: as §4
OVCAR-5 = test: Cytotoxicity against human OVCAR5 cells after 48 hrs by sulforhodamine B assay; settings: OVCAR-5, 48 h, read-out: LC50 (the source's name); how it was run: as §1
SR [13] = test: Cytotoxicity against human SR cells after 48 hrs by sulforhodamine B assay; settings: read-out: LC50 (the source's name)
SNB-19 = test: Growth inhibition of human SNB19 cells after 48 hrs by sulforhodamine B assay; settings: SNB-19, 48 h; how it was run: as §2

CC(C)CCC[C@@H](C)[C@H]1CC[C@H]2C3=CCn4c(=O)ccc(=O)n4[C@@H]3CC[C@]12C
CC50 (T47D): 6290 nM
CC50 (OVCAR-8): > 100000 nM
GI50 (SR [1]): 137 nM
TGI (SR [1]): 758 nM
GI50 (NCI/ADR-RES): 417 nM
TGI (NCI/ADR-RES): 1900 nM
GI50 (SW-620 [2]): 375 nM
TGI (SW-620 [2]): 1360 nM
GI50 (SF-539): 1470 nM
TGI (SF-539): 2890 nM
GI50 (LOX IMVI [3]): 288 nM
TGI (LOX IMVI [3]): 1050 nM
CC50 (LOX IMVI [4]): 3520 nM
GI50 (MDA-MB-435): 354 nM
TGI (MDA-MB-435): 1780 nM
CC50 (OVCAR-4): 5630 nM
CC50 (SF-295): 3760 nM
CC50 (MDA-MB-231): 6250 nM
CC50 (UO-31): 4190 nM
CC50 (HCC 2998 [5]): 4990 nM
GI50 (NCI-H522): 175 nM
TGI (NCI-H522): 459 nM
GI50 (SK-MEL-2): 286 nM
TGI (SK-MEL-2): 774 nM
GI50 (RPMI-8226): 181 nM
TGI (RPMI-8226): 601 nM
CC50 (Malme-3M [6]): 6380 nM
CC50 (UACC-62): 5450 nM
GI50 (A549): 325 nM
TGI (A549): 1240 nM
CC50 (HL-60(TB)): > 100000 nM
CC50 (KM12): 4440 nM
GI50 (BT-549 [7]): 312 nM
TGI (BT-549 [7]): 876 nM
CC50 (UACC-257): 4320 nM
GI50 (U-251): 438 nM
TGI (U-251): 1590 nM
CC50 (SK-OV-3): 5470 nM
GI50 (EKVX): 1030 nM
TGI (EKVX): 2750 nM
GI50 (HCC 2998 [8]): 431 nM
TGI (HCC 2998 [8]): 1640 nM
GI50 (Malme-3M [9]): 1440 nM
TGI (Malme-3M [9]): 3030 nM
CC50 (BT-549 [10]): 2970 nM
CC50 [11]: > 100000 nM
CC50 (PC-3): 4830 nM
CC50 (SW-620 [12]): 5330 nM
GI50 (RXF 393): 952 nM
TGI (RXF 393): 2300 nM
GI50 (K562): 309 nM
TGI (K562): 2020 nM
CC50 (OVCAR-5): 7840 nM
CC50 (SR [13]): > 100000 nM
GI50 (SNB-19): 1520 nM
TGI (SNB-19): 3020 nM
